Measurements published in ChEMBL document CHEMBL1136962, “Galactosyl prodrug of ketorolac: synthesis, stability, and pharmacological and pharmacokinetic evaluations” (J Med Chem, 2009).
Calls of active or inactive are those of the source. The calls are words filed in the database; no cut-off is given here.

Legend:
[1] = Chemical stability assessed as hydrolysis half life in 0.1N HCl at pH 1; assay type: physicochemical
Procedure, shortened: (§1)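 Solutions of 100 µg/mL (ketorolac tris salt at 90.5 µg/mL) held at 37 °C for 24 h in 0.1 N HCl (pH 1), phosphate buffer pH 7.4 or 8.0, or plasma. Samples taken hourly; plasma samples extracted with acetonitrile (1:2) and centrifuged. Remaining ester measured by HPLC diode array at 313 nm. Pseudo-first-order t1/2 from log plots over time; mean ± SEM.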

[2] = Chemical stability assessed as hydrolysis half life in phosphate buffer at pH 7.4; assay type: physicochemical; procedure, shortened: as §1
[3] = Chemical stability assessed as hydrolysis half life in phosphate buffer at pH 8.0; assay type: physicochemical; procedure, shortened: as §1
[4] = Stability in rat plasma assessed as half life; assay type: ADME, cell-free; procedure, shortened: as §1
Mus musculus [5] = assay: Analgesic activity against acetic acid-induced writhing in po dosed Swiss mouse administered 1 hr before acetic acid challenge measured after 5 mins for 20 mins; assay type: functional, organism-based
Procedure, shortened: (§2)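 Male Swiss mice (20-25 g), fasted overnight, water allowed, six per group. Oral dosing with CMC vehicle given 1 h before ip 0.6% acetic acid or ip magnesium sulfate 120 mg/kg. Abdominal constriction, trunk turning and hind-leg extension counted: for acetic acid over 20 min starting 5 min post-injection, for MgSO4 over 5 min. Mean ± SEM.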

Mus musculus [6] = assay: Analgesic activity against acetic acid-induced writhing in Swiss mouse at 0.163 mg/kg, po administered 1 hr before acetic acid challenge measured after 5 mins for 20 mins; assay type: functional, organism-based; design: dose 0.163 mg/kg; procedure, shortened: as §2
Mus musculus [7] = assay: Analgesic activity against magnesium sulfate-induced writhing in po dosed Swiss mouse administered 1 hr before magnesium sulfate challenge measured for 5 mins; assay type: functional, organism-based; procedure, shortened: as §2
Mus musculus [8] = assay: Gastrointestinal toxicity in fasted Swiss mouse assessed ulcer index at 0.163 mg/kg, po after 4 hrs; assay type: organism-based; design: dose 0.163 mg/kg, route oral; details: in vivo
Procedure, shortened: (§3)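 Male Swiss mice, fasted 16-18 h, n = 6 per group, dosed orally (vehicle 0.5% CMC). Killed 4 h later; stomach opened along greater curvature, rinsed with saline and examined under magnifier. Scoring: irritation 1, lesions 1-3 mm 5, lesions >3 mm 10. Gastric lesion score and ulcer number given as mean ± SEM.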

Rattus norvegicus [9] = assay: Half life in Wistar rat assessed as ketorolac release at 0.163 mg/kg, po; assay type: ADME, organism-based; design: dose 0.163 mg/kg, route oral; details: in vivo
Procedure, shortened: (§4)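 Male Wistar rats (200 ± 20 g), single oral dose; killed by decapitation at […], at least three rats per time point, each measured in triplicate. Plasma deproteinized with acetonitrile, centrifuged, organic phase analyzed by C18 HPLC at 313 nm with tolmetine internal standard. Calibration 0.1-100 µg/mL in drug-free matrix. Parameters taken from semilog concentration-time plots.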

Rattus norvegicus [10] = assay: Tmax in Wistar rat assessed as ketorolac release at 0.163 mg/kg, po; assay type: ADME, organism-based; design: dose 0.163 mg/kg, route oral; details: in vivo; procedure, shortened: as §4
Rattus norvegicus [11] = assay: Cmax in Wistar rat assessed as ketorolac release at 0.163 mg/kg, po; assay type: ADME, organism-based; design: dose 0.163 mg/kg, route oral; details: in vivo; procedure, shortened: as §4
Rattus norvegicus [12] = assay: AUC (0 to 6 hrs) in Wistar rat assessed as ketorolac release at 0.163 mg/kg, po; assay type: ADME, organism-based, Plasma; design: time < 6 hr, dose 0.163 mg/kg, route oral; details: in vivo; procedure, shortened: as §4
Rattus norvegicus [13] = assay: AUMC (0 to 6 hrs) in Wistar rat assessed as ketorolac release at 0.163 mg/kg, po; assay type: ADME, organism-based; design: dose 0.163 mg/kg, route oral; details: in vivo; procedure, shortened: as §4
Rattus norvegicus [14] = assay: Mean residence time in Wistar rat assessed as time required for 63.2% of administered dose to be eliminated as ketorolac at 0.163 mg/kg, po; assay type: ADME, organism-based; design: dose 0.163 mg/kg, route oral; details: in vivo; procedure, shortened: as §4
Rattus norvegicus [15] = assay: Systemic clearance in Wistar rat assessed as ketorolac release at 0.163 mg/kg, po; assay type: ADME, organism-based; design: dose 0.163 mg/kg, route oral; details: in vivo; procedure, shortened: as §4
Rattus norvegicus [16] = assay: Elimination half life in Wistar rat assessed as ketorolac release at 0.163 mg/kg, po; assay type: ADME, organism-based; design: dose 0.163 mg/kg, route oral; details: in vivo; procedure, shortened: as §4
Mus musculus [17] = assay: Antiinflammatory activity in Swiss mouse assessed as reduction in carrageenan-induced hind paw edema at 0.1 mg/kg, po administered 1 hr before carrageenan challenge; assay type: functional, organism-based; design: dose 0.1 mg/kg
Procedure, shortened: (§5)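 Male Swiss mice, six per group, dosed orally (CMC vehicle) 1 h before subplantar injection of 50 µL of 1% λ-carrageenan in saline into the right hind paw. Paw volume read by plethysmometer at intervals up to 96 h. Edema taken as volume minus basal volume measured just before injection. Mean ± SEM.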

Mus musculus [18] = assay: Antiinflammatory activity in Swiss mouse assessed as reduction in carrageenan-induced hind paw edema at 10 mg/kg, po administered 1 hr before carrageenan challenge measured after 48 hrs; assay type: functional, organism-based; design: dose 10 mg/kg; procedure, shortened: as §5
Mus musculus [19] = assay: Gastrointestinal toxicity in fasted Swiss mouse assessed ulcer index at 0.1 mg/kg, po after 4 hrs; assay type: organism-based; design: dose 0.1 mg/kg, route oral; details: in vivo; procedure, shortened: as §3
[20] = Half life in Wistar rat at 0.1 mg/kg, po; assay type: ADME, organism-based; design: dose 0.1 mg/kg, route oral; details: in vivo; procedure, shortened: as §4
[21] = Tmax in Wistar rat at 0.1 mg/kg, po; assay type: ADME, organism-based; design: dose 0.1 mg/kg, route oral; details: in vivo; procedure, shortened: as §4
[22] = Cmax in Wistar rat at 0.1 mg/kg, po; assay type: ADME, organism-based; design: dose 0.1 mg/kg, route oral; details: in vivo; procedure, shortened: as §4
[23] = AUC (0 to 6 hrs) in Wistar rat at 0.1 mg/kg, po; assay type: ADME, organism-based; design: time < 6 hr, dose 0.1 mg/kg, route oral; details: plasma; procedure, shortened: as §4
Rattus norvegicus [24] = assay: AUMC (0 to 6 hrs) in Wistar rat at 0.1 mg/kg, po; assay type: ADME, organism-based; design: dose 0.1 mg/kg, route oral; details: in vivo; procedure, shortened: as §4
[25] = Mean residence time in Wistar rat assessed as time required for 63.2% of administered dose to be eliminated at 0.1 mg/kg, po; assay type: ADME, organism-based; design: dose 0.1 mg/kg, route oral; details: in vivo; procedure, shortened: as §4
[26] = Systemic clearance in Wistar rat at 0.1 mg/kg, po; assay type: ADME, organism-based; design: dose 0.1 mg/kg, route oral; details: in vivo; procedure, shortened: as §4
[27] = Elimination half life in Wistar rat at 0.1 mg/kg, po; assay type: ADME, organism-based; design: dose 0.1 mg/kg, route oral; details: in vivo, read-out: beta t1/2 (converted); procedure, shortened: as §4

Q: What does the source list for `O=C(c1ccccc1)c1ccc2n1CC[C@@H]2C(=O)OC[C@H]1OC(O)[C@H](O)[C@@H](O)[C@H]1O` (stereo partly drawn)?
A: half-life [1]: 2.1 h; half-life [2]: > 4 h; half-life [3]: > 4 h; half-life [4]: 1.5 h; Activity (Mus musculus [5]): Dose-dependent effect; Activity (Mus musculus [6]): Active; Activity (Mus musculus [7]): Dose-dependent effect; UI (Mus musculus [8]): 1; t1/2 (Rattus norvegicus [9]): 5.23 h; Tmax (Rattus norvegicus [10]): 1 h; Cmax (Rattus norvegicus [11]): 240 ng/mL; AUC (Rattus norvegicus [12]): 935 ng·h/mL; AUMC (Rattus norvegicus [13]): 5600 ng·h/mL; MRT (Rattus norvegicus [14]): 4.5 h; CL (Rattus norvegicus [15]): 80.36 mL/h; beta t1/2 (Rattus norvegicus [16]): 2.4 h

Q: For `O=C(c1ccccc1)c1ccc2n1CCC2C(=O)O` (stereo not drawn) [KETOROLAC], which half-life [1] is on record?
A: Its half-life is over 4 h.

Q: What about the half-life [2] of the same compound?
A: The half-life was over 4 h.

Q: What about the half-life [3] of the same compound?
A: The half-life was over 4 h.

Q: And the half-life [4]?
A: Its half-life is over 4 h.

Q: What about the Activity (Mus musculus [5]) of the same compound?
A: Its Activity is “Dose-dependent effect”.

Q: What about the Activity (Mus musculus [7]) of the same compound?
A: Its Activity is “Dose-dependent effect”.

Q: And the Activity (Mus musculus [17])?
A: The Activity was “inactive”.

Q: What about the Activity (Mus musculus [18]) of the same compound?
A: Its Activity is “Active”.

Q: And the UI (Mus musculus [19])?
A: The UI was 10.

Q: What about the half-life [20] of the same compound?
A: The half-life was 1.65 h.

Q: And the Tmax [21]?
A: Its Tmax is 1 h.

Q: And the Cmax [22]?
A: The Cmax was 400 ng/mL.

Q: What about the AUC(0-t) at 6 h [23] of the same compound?
A: The AUC(0-t) at 6 h was 855 ng·h/mL.

Q: And the AUMC (Rattus norvegicus [24])?
A: The AUMC was 3300 ng·h/mL.

Q: What about the MRT [25] of the same compound?
A: Its MRT is 3.1 h.

Q: What about the CL/F [26] of the same compound?
A: The CL/F was 1.57 mL/min.

Q: And the half-life [27]?
A: Its half-life is 1.99 h.
